This is a sample that favours compounds with a hit; in the whole collection about 2.1% have one here.
Autophagy mod: autophagy modulators in MEF cells, primary screen, imaging, high-content, MEF GFP-LC3; 190,000 compounds, 0.98% hits; AID 463193, 2010; MEF GFP-LC3 puncta imaging; test concentration mostly 10 µM; calls only at 10 µM (by protocol);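 active means percentage of spot-positive cells more than 3 SD above its plate mean, without a fluorescence outlier flag or 80% toxicity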;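 further: spot-positive cell cutoff set from DMSO-treated cells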
ABCG2 block: ABCG2 efflux pump inhibitors, primary screen, multiplex with ABCB1, IgMXP3 cells, flow cytometry; 190,000 compounds, 0.1% hits; JC-1 efflux; AID 1325, 2008; inhibition, % at 6.6 µM;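 active means inhibition above 80%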;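 further: 0% = DMSO and 100% = nicardipine control wells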
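Test system: ABCG2 IgMXP3 and barcoded ABCB1 CCRF-Adr cell mix; Schedule: cells with compound and JC-1, 10 min at 25 °C, rotating, no wash; Technique: flow cytometry of retained JC-1 fluorescence; Measure: % inhibition of efflux relative to nicardipine and DMSO; Controls: nicardipine high and DMSO low controls.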
MT stabilizer: microtubule stabilizers in HeLa cells, primary screen, imaging, high-content imaging. HeLa tubulin immunostaining HCS, 24 h; share of cells brighter than vehicle mean+2SD. % tubulin-high responders, % at 10 µM. 200,000 compounds, 0.83% hits. AID 2205, 2009;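 active means plate Z-score above 3 for both tubulin-high and condensed-nucleus cell shares, with cell loss under 80%, at 10 µM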;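 further: anti alpha tubulin signal scored within the nucleus-defined area of each cell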
b-catenin transl: modulators of beta-catenin nuclear translocation, primary screen, imaging, HeLa cells, immunofluorescence, high-content | nuclear translocation activity, % at 5 µM | 190,000 compounds, 0.3% hits;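 active means nuclear translocation activity above 50% at 5 µM, with a well cell count of 50 or more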;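 further: per-cell ratio of nuclear to cytoplasmic median beta-catenin stain intensity; plate controls were DMSO negative control for no effect and GSK-3 inhibitor IX positive control for full effect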
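test system = HeLa cells, endogenous beta-catenin | dosing = single 5 µM dose plus 0.02–20 µM confirmation series | times = compound treatment 24 h, 37°C, 5% CO2 | technique = beta-catenin immunofluorescence imaging with DAPI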
ABCB1 block: ABCB1 efflux pump inhibitors, primary screen, cell-based, multiplex, flow cytometry, ABCG2 counter-screen; ATP-dependent translocase ABCB1 (Homo sapiens), P08183; CCRF-Adr cells, JC-1 efflux; inhibition, % at 6.6 µM; 190,000 compounds, 0.067% hits; AID 1326, 2008; in the data active means inhibition above about 40%;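 further: 0% = vehicle and 100% = reference inhibitor; higher value means more JC-1 retained so stronger ABCB1 efflux block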
Arbovirus inh: antivirals against arbovirus infection, primary screen, cell-based, full library, 10K replicate subset. AID 1251, 2008. 200,000 compounds, 0.37% hits. inhibition, % at 10 µM. arbovirus infection cell-based antiviral screen; in the data active means inhibition above about 30%
* = called active by the depositor; i = inactive; · = no result given; + = active, no number.

SMILES	Autophagy mod	ABCG2 block	MT stabilizer	b-catenin transl	ABCB1 block	Arbovirus inh
COc1ccc(OCC(O)CNC(=O)c2sccc2Cl)cc1 (stereo not given)	·	·	·	1.7	·	·
CCC(=O)Nc1nonc1-c1nc2ccccc2n1Cc1cccc2ccccc12	+	2.4	13.3	100.6*	0.9	-17.0
Cc1cccc(N2CCN(S(=O)(=O)c3cccc4nonc34)CC2C)c1 (stereo not given)	i	0.0	1.1	-1.2	0.1	-3.3
COc1cc(C)c2occ(/C(C)=N\O)c2c1	i	11.6	5.8	·	-0.6	6.4
Cc1cc(NC(c2cccnc2)c2ccc3cccnc3c2O)no1 (stereo not given)	i	-0.1	1.7	4.4	-0.1	-38.5
COc1ccc(C(=O)N2CCn3c2nc2ccccc23)cc1	i	0.7	2.2	-0.5	0.2	-0.2
O=c1cc(CN2CCN(S(=O)(=O)c3ccccc3[N+](=O)[O-])CC2)nc2sccn12	i	10.9	4.1	-2.9	1.2	4.8
O=C(CSc1nnnn1-c1ccc2c(c1)OCO2)NCc1cccs1	i	6.2	2.9	2.4	0.9	2.7
COc1ccc(Nc2oc(-c3ccc(OC)cc3)nc2C#N)cc1	·	·	·	0.5	·	·
COc1ccccc1-c1cc(C(=O)NCCc2ccccc2)no1	i	1.2	20.9*	·	0.4	-18.3
N#Cc1c(-c2ccccc2)c(-c2ccccc2)nn(CC(=O)NNC(=O)Nc2ccc(Cl)c(Cl)c2)c1=O	i	-1.7	21.2*	19.7	-0.9	-40.1
COc1cc(NC(=O)c2cc(-c3cccs3)on2)cc(OC)c1OC	i	3.4	54.0*	2.1	0.1	-19.3
CCCCCCN1C=CC(=C/C=C(\C#N)C(=O)OCC)C=C1	+	3.3	2.5	-0.7	1.0	2.7
COc1ccccc1NC(=O)Cn1nc(-c2ccncc2)nc1SCC(=O)NC1CCCC1	i	0.3	10.9*	-0.9	0.2	-9.7
CC(C)OC(=O)/C(=C\c1cccnc1)NC(=O)c1ccccc1	+	-1.2	1.4	-2.5	0.3	-1.9
CCN(CC)c1ccc(NC(=O)c2c(OC)cccc2OC)c(C)c1	i	1.2	2.1	-1.9	0.5	37.9*
CSc1ccccc1NC(=O)CO/N=C(\C)c1cc2ccccc2o1	i	69.0	1.0	·	0.9	38.1*
Clc1ccccc1C1=Nn2c(nnc2-c2ccncc2)SC1	i	49.4	6.4	4.1	1.9	58.8*
Cc1ccc(S(=O)(=O)N2CCC(C(=O)Nc3nnc(-c4ccc(F)cc4)s3)CC2)cc1	i	6.7	1.9	-1.1	0.3	6.8
O=C1c2cccc3c([N+](=O)[O-])c(O)cc(c23)C(=O)N1Nc1ccccc1	i	2.0	2.5	6.1	0.3	4.4
FC(F)(F)c1cccc(CN2CCC(c3cc(-c4cccs4)n[nH]3)CC2)c1	i	1.9	28.6*	0.5	1.9	-34.9
O=C(NCc1ccccn1)c1ccc(-c2ccccc2)cc1	i	0.4	2.9	0.1	0.1	-5.1
O=C(NCc1ccco1)c1ccc(Cl)s1	i	14.3	2.9	-2.6	0.7	-1.2
c1ccc2c(c1)ncn2-c1ccc(-c2ccnc3ncnn23)cc1	+	6.0	2.6	-2.7	0.8	7.7
CCCCOc1ccccc1NC(=O)Cn1c(-c2nonc2N)nc2ccccc21	+	0.9	27.4*	0.5	0.1	-28.6
Cc1cc(C)c(S(=O)(=O)N(CC(=O)N2CCCC2)C2CCCCC2)c(C)c1	i	36.5	3.8	-2.2	1.9	-10.1
Oc1ccc(Nc2nc3ccccc3nc2Nc2ccc(O)cc2)cc1	+	-2.3	4.4	·	-0.3	-41.7
Cc1cc(NC(=O)CSc2nnc(C3COc4ccccc4O3)o2)no1 (stereo not given)	+	30.5	1.9	-5.2	0.9	-1.3
